B2AR ag = activates human beta-2 adrenergic receptor causing internalization; 0.43% of 340,000 active; Am2.2-beta2AR cells, FAP receptor internalization, flow cytometry; response, % (concentration not given with the values); AID 504454; P07550;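 active = response above a set limit, near 3 SD of response in nonfluorescent compounds, cut at about 42% in these data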
CHOP UPR activ = apoptotic UPR (CHOP) activation; AID 449763; 0.34% of 330,000 active; CHO-CHOP luciferase reporter, luminescence; percent of tunicamycin response over DMSO baseline; activation, % at 10 µM;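 active = at 10 µM dose, activation of 40% or more, normalized to positive control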;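 also: 100% = tunicamycin at 10 µg/mL and 0% = DMSO alone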
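Test system: CHO-CHOP cells, stable luciferase reporter of PERK-eIF2a-CHOP signalling | Quantity: 500 CHO-CHOP cells per well | Buffer or medium: F12 plus 10% serum | Compound dosing: 10 µM single point, 0.5% DMSO | Schedule: 6 h compound treatment, 37 °C | Signal: Luciferase luminescence | Control set: Tunicamycin high control, DMSO low control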
UPR XBP1 act = activators of adaptive arm of unfolded protein response (XBP1); CHO-XBP1 luciferase reporter, IRE1-XBP1 UPR activation, luminescence; percent of tunicamycin response, DMSO as zero; activation, % at 20 µM; 0.33% of 330,000 active; AID 463104;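 active = versus positive control, 20 µM dose yields 30% or more activation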;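 also: 100% = tunicamycin at 10 µg/mL and 0% = DMSO only wells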
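incubation = overnight seeding at 37 °C, 6 h compound treatment at 37 °C | assay system = CHO-XBP1 cells stably carrying IRE1-XBP1-driven luciferase reporter | input = 1000 cells per well | detection = luciferase luminescence | dosing = single point, 20 µM final compound, 1% DMSO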
Mdm2 ligase inh = blocks human Mdm2 ubiquitin ligase activity | cell-based MDM2 ubiquitination luciferase reporter, 2 h; 0 = plate control, 100 = twice control, blank-subtracted | signal enhancement, % at 5 µM | 0.11% of 210,000 active;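 active = signal enhancement of 30% or more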;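 also: luminescence tracks abundance of the self-degrading MDM2-luciferase fusion protein; higher signal means inhibition of MDM2 E3 ligase activity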
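Assay system: stable mammalian line carrying autodegrading MDM2–luciferase fusion reporter; Input: 2000 cells in each well; Compound dosing: single-point 5 µM; Schedule: 2 h compound exposure at 37 °C; Signal: SteadyLite luciferase luminescence after 15 min room-temperature reagent incubation; Evaluation: % luminescence enhancement versus blank-corrected plate control mean; Benchmarks: plate controls and plate blanks.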
Mdm2 MdmX PPI = disrupts the human Mdm2-MdmX interaction; 3% of 330,000 active; O15151+Q00987; SaOS-2 split-luciferase Mdm2/MdmX complementation, luminescence; inhibition, % at 8 µM;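 active = inhibition of at least 50% at 8 µM in the primary screen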
Dynein transport = blocks dynein driven cargo transport along microtubules; 0.47% of 220,000 active; 3617.4 mouse cells, GR-EGFP nuclear translocation imaging; test concentration mostly 20 µM; stimulated with dexamethasone, 1 µM; hits give low values; z-score, hits read low;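 active = plate z-score of nuclear minus cytoplasmic receptor signal below a set negative limit, without overly bright fluorescence or cell loss, cut at about -3.5 in these data, passing the limit was not always enough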;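 also: z-score of nuclear minus cytoplasmic ring GR-EGFP intensity difference per well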
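Buffer or medium: tet-free, stripped-serum medium; reagent: dexamethasone at 1.0 µM final, 30 min; incubation: 48 h induction, 1 h compound, 30 min dex at 37 °C; measured by: formaldehyde fixation, Hoechst nuclear stain, 10x automated fluorescence imaging; read-out: nuclear-to-cytoplasmic GR-EGFP distribution per well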
XBP1 UPR conf = adaptive UPR (XBP1) activation, confirmed; shares compounds with UPR XBP1 act; CHO-XBP1 IRE1-XBP1 luciferase reporter, luminescence; activation, % at 20 µM; 63% of 1,000 active; AID 485299;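 active = reporter signal at least 30% of the positive control's activation in two or more of four replicate wells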;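 also: plate controls were DMSO negative control for no effect and tunicamycin 10 µg/mL positive control for full effect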
Mdm2 MdmX conf = human Mdm2/MdmX binding inhibition, confirmed. luminescent assay. inhibition, % at 8 µM. shares compounds with Mdm2 MdmX PPI. 55% of 10,000 active; in the data active = inhibition above about 40%
FLuc counter = counter-screen for Mdm2/MdmX inhibitors: full-length luciferase; shares compounds with Mdm2 MdmX PPI; SaOS-2 full-length luciferase counterscreen, luminescence; inhibition, % at 8 µM; 77% of 6,200 active; AID 504607;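 active = mean inhibition at 8 µM reaching about 37%, which flags the compound as non-specific, limit read from the data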;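 also: p53-null SaOS-2 cells with luciferase driven by a doxycycline-inducible promoter; compound on cells about two nights before reading with doxycycline added after day one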
* marks the source's active call; other numbers are inactive results; . = no result shown. In the library only some 3.7% were active in any assay of this set; here they are far more common.

SMILES	B2AR ag	CHOP UPR activ	UPR XBP1 act	Mdm2 ligase inh	Mdm2 MdmX PPI	Dynein transport	XBP1 UPR conf	Mdm2 MdmX conf	FLuc counter
Cc1cc(C)c2sc(N(CCCN(C)C)C(=O)c3ccc(S(=O)(=O)N4CCCc5ccccc54)cc3)nc2c1	33.3	8.5	31.2*	.	99.2*	.	54.0*	56.9*	73.0*
COc1ccc(C2NCCc3c2[nH]c2ccccc32)cc1COc1ccc(F)cc1 (stereo unspecified)	14.7	0.3	31.7*	-16.3	68.7*	0.931	39.2*	36.9	.
CN(CC(=O)Nc1ccccc1Cl)C(=O)CN1C(=O)C2CC=CCC2C1=O (stereo unspecified)	-6.5	0.5	1.1	.	-24.5	.	.	.	.
O=C(O)c1ccc(NNC(=S)Nc2cc(C(F)(F)F)ccc2Cl)cc1	1.6	-2.9	-9.3	.	9.4	.	.	.	.
COc1ccc(C(=O)Oc2cc3c4c(c2)C(C)=CC(C)(C)N4C(=O)C3=O)cc1OC	4.3	3.6	64.7*	-15.2	67.0*	-0.761	30.8*	23.9	.
Oc1ccc(Br)cc1/C=N/NC(=S)NCCc1ccccc1	-3.5	1.3	0.2	.	38.7	.	.	.	.
COc1ccc(-c2nnc(SCC(=O)Nc3sc4c(c3C#N)CCCC4)n2-c2ccccc2)cc1	6.6	-0.6	34.6*	-6.0	78.3*	0.0379	61.2*	0.5	.
CCCNC(=O)c1ccc2c(=O)c(O)c(-c3ccc(OC)cc3)[nH]c2c1	-3.4	3.2	62.6*	11.8	50.2*	-0.601	55.8*	13.6	.
Cc1ccc(-n2nc3c(N4CCC(C(=O)NCCc5ccccc5C)CC4)nnc(C)c3c2C)cc1	-4.4	3.3	39.1*	.	97.6*	.	30.4*	42.7*	52.7*
C=CCN1C(=O)/C(=C2/Sc3ccc(OC)cc3N2C)SC1=Nc1cccc(O)c1	3.8	17.5	47.9*	-5.4	66.9*	1.41	81.0*	29.0	.
COc1ccc(CCNC(=O)/C(C#N)=C2\N=C(NC(=O)c3ccco3)c3ccccc32)cc1	31.7	10.7	33.0*	-10.3	52.5*	0.0215	24.1	-12.9	.
Cc1ccc2nc(N(CCCN(C)C)C(=O)c3ccc(S(=O)(=O)N4CCc5ccccc5C4)cc3)sc2c1	17.5	36.2	93.5*	.	100.4*	.	49.2*	52.1*	13.8
OCC1OC(n2cnc3c(SCc4ccccc4)nc(F)nc32)C(O)C1O (stereo unspecified)	-2.5	.	.	.	.	.	.	.	.
CCOC(=O)c1c(-c2ccc(C)o2)csc1NC(=O)COC(=O)c1ccc(NC(N)=O)cc1	15.4	8.9	33.3*	-17.4	69.4*	-0.557	54.9*	15.2	.
COc1cccc(C(=O)Oc2cc3c4c(c2)C(C)=CC(C)(C)N4C(=O)C3=O)c1	14.7	3.3	50.4*	-14.6	66.5*	-0.406	253.4*	49.8*	44.5*
Cc1ccc(NC(=O)c2nc[nH]c2C(=O)NCCCNC(=O)c2[nH]cnc2C(=O)Nc2ccc(C)cc2)cc1	8.7	3.5	61.1*	.	67.6*	.	34.2*	32.2	.
CN(C)CCCN(C(=O)c1cc(-c2cccs2)nc2ccccc12)c1nc2ccc(F)cc2s1	16.0	5.1	33.5*	.	100.3*	.	39.8*	56.6*	67.5*
CC(=O)CC(c1ccccc1)S(=O)(=O)c1ccc([N+](=O)[O-])cc1 (stereo unspecified)	-2.5	-0.2	-1.0	.	10.7	.	.	.	.
Cc1sc2ncn(CC(=O)NCC(=O)N3CCN(c4ccc(F)cc4)CC3)c(=O)c2c1C	-4.5	0.2	-0.4	.	7.0	.	.	.	.
Cc1nn(S(=O)(=O)c2ccc(F)cc2)c(C)c1S(=O)(=O)N1CCOCC1	-4.9	-0.5	-4.3	.	11.5	.	.	.	.
